Assay results as given in ChEMBL document CHEMBL1152191, “Identification and optimization of N3,N6-diaryl-1H-pyrazolo[3,4-d]pyrimidine-3,6-diamines as a novel class of ACK1 inhibitors” (Bioorg Med Chem Lett, 2008).

What was measured:
[1] = Mean residence time in Sprague-Dawley rat at 0.5 mg/kg, iv; type: ADME, organism-based; set-up: dose 0.5 mg/kg, route intravenous; settings: in vivo
Method in brief: (§1)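 Male Sprague–Dawley rats received 0.5 mg/kg as an iv dose, with n = 3 animals per study. CL, Vss, MRT and AUC were derived from the plasma concentration profile.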

[2] = AUC in Sprague-Dawley rat at 0.5 mg/kg, iv; type: ADME, organism-based; set-up: dose 0.5 mg/kg, route intravenous; settings: plasma; method in brief: as §1
Activated CDC42 kinase 1 [3] = target: T1, Activated CDC42 kinase 1 (Homo sapiens, UniProt Q07912); assay: Inhibition of histidine-tagged ACK1 (amino acids 117 to 489) expressed in SF9 cells
Activated CDC42 kinase 1 [4] = target: T1, Activated CDC42 kinase 1; assay: Inhibition of flag-tagged ACK1 autophosphorylation expressed in human 293 cells; type: cell-based, HEK293
Method in brief: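 293 cells stably expressing Flag-ACK1 are detached with PBS/EDTA, washed, and pre-incubated in suspension with DMSO or compound. They are then re-plated for 2 h in medium with 10% FCS, with directly lysed cells as control. Autophosphorylation is read by anti-pTyr western blot after Flag IP, and IC50 determined.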

[5] = Clearance in Sprague-Dawley rat at 0.5 mg/kg, iv; type: ADME, organism-based; set-up: dose 0.5 mg/kg, route intravenous; settings: in vivo; method in brief: as §1
[6] = Volume of distribution at steady state in Sprague-Dawley rat at 0.5 mg/kg, iv; type: ADME, organism-based; set-up: dose 0.5 mg/kg, route intravenous; settings: in vivo, read-out: Vdss; method in brief: as §1
[7] = target: Tyrosine-protein kinase BTK (Homo sapiens, UniProt Q06187); assay: Inhibition of BTK
[8] = target: Vascular endothelial growth factor receptor 2 (Homo sapiens, UniProt P35968); assay: Inhibition of KDR
Angiopoietin-1 receptor = Angiopoietin-1 receptor (Homo sapiens, UniProt Q02763); assay: Inhibition of Tie2
[9] = target: T2, Tyrosine-protein kinase JAK3 (Homo sapiens, UniProt P52333); assay: Inhibition of Jak3
T2 sequence (P52333 whole entry): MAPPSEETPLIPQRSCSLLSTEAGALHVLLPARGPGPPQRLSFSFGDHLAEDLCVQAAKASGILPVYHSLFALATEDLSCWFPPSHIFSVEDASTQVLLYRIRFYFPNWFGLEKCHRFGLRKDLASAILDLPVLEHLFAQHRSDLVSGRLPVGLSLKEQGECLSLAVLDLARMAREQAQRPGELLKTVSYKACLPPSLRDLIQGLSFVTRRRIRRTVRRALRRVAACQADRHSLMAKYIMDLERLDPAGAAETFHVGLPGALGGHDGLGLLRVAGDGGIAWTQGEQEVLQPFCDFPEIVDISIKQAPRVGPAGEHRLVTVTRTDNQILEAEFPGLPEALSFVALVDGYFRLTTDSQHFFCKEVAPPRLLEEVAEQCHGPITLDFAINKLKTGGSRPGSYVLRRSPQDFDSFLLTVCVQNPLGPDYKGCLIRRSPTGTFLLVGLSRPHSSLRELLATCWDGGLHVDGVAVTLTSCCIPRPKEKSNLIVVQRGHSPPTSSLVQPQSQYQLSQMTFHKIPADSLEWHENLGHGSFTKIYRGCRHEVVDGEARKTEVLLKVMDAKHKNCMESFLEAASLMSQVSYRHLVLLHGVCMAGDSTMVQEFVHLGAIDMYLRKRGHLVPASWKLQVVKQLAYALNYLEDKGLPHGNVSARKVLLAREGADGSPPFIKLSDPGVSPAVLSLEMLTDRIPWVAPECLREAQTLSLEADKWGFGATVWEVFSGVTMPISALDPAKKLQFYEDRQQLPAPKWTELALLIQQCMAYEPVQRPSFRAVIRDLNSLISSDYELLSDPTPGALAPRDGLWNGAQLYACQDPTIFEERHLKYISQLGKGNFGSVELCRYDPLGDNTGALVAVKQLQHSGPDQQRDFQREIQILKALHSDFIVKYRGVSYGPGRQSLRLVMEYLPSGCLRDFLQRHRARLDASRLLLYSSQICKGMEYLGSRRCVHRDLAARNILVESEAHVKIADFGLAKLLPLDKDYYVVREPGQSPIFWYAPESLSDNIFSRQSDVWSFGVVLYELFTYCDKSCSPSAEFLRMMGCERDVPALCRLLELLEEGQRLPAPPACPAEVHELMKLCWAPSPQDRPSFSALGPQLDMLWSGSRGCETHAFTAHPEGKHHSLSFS

[10] = target: Tyrosine-protein kinase Lck (Homo sapiens, UniProt P06239); assay: Inhibition of LCK
[11] = AUC in Sprague-Dawley rat at 0.4 mg/kg, iv; type: ADME, organism-based; set-up: dose 0.4 mg/kg, route intravenous; settings: plasma
Method in brief: (§2)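 Male Sprague–Dawley rats were dosed intravenously; clearance and AUC were taken from the plasma profile.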

[12] = Clearance in Sprague-Dawley rat at 0.4 mg/kg, iv; type: ADME, organism-based; set-up: dose 0.4 mg/kg, route intravenous; settings: in vivo; method in brief: as §2
[13] = Oral bioavailability in Sprague-Dawley rat at 4 mg/kg; type: ADME, organism-based; settings: in vivo

Chain of Vascular endothelial growth factor receptor 2 (P35968 whole entry): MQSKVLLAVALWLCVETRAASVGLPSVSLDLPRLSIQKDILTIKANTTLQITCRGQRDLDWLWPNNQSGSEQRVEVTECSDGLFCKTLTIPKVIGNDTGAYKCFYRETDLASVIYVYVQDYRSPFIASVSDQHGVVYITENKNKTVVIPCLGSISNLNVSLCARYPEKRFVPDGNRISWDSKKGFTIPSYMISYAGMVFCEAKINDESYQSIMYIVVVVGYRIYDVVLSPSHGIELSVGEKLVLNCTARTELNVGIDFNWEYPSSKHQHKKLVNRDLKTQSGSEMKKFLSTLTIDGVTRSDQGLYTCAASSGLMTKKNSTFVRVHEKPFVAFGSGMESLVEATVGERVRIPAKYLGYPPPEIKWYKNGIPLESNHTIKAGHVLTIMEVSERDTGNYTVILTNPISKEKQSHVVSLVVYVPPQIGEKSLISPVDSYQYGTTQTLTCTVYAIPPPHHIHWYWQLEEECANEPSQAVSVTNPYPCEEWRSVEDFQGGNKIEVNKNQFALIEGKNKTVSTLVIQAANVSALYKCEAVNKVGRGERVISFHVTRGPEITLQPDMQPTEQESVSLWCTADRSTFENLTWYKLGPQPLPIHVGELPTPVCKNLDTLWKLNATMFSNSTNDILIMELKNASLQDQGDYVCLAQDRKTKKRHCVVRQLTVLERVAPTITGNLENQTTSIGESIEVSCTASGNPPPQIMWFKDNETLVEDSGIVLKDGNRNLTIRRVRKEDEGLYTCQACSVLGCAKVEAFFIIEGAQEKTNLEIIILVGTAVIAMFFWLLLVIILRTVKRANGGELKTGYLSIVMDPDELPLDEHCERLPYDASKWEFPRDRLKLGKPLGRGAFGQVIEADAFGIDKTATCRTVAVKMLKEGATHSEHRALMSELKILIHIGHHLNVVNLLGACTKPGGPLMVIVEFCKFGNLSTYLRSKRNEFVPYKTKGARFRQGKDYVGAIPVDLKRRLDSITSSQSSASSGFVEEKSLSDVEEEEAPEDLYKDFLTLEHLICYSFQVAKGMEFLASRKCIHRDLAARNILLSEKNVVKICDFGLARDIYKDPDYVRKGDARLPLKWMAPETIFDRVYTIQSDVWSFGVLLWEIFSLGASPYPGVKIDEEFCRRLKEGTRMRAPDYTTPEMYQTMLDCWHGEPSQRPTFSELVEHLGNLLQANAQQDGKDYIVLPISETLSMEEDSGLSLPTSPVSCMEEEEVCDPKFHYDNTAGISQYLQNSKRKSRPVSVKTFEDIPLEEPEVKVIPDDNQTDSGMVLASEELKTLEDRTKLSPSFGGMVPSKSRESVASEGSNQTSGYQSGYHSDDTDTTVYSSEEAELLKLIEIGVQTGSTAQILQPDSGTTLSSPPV
Chain of Tyrosine-protein kinase Lck (P06239 whole entry): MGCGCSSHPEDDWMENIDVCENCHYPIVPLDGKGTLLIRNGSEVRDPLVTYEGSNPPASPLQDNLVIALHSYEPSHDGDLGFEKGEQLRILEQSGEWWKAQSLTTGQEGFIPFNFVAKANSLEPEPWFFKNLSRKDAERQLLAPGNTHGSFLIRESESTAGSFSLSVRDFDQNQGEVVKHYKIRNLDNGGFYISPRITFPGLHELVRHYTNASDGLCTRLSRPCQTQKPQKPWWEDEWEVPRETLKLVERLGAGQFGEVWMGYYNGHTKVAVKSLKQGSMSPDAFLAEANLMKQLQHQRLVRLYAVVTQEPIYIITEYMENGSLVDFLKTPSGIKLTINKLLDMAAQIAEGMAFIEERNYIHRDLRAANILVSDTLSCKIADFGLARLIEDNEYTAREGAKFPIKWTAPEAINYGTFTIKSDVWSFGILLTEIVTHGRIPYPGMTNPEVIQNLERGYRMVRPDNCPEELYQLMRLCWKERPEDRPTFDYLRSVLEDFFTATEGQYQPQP
Chain of Angiopoietin-1 receptor (Q02763 whole entry): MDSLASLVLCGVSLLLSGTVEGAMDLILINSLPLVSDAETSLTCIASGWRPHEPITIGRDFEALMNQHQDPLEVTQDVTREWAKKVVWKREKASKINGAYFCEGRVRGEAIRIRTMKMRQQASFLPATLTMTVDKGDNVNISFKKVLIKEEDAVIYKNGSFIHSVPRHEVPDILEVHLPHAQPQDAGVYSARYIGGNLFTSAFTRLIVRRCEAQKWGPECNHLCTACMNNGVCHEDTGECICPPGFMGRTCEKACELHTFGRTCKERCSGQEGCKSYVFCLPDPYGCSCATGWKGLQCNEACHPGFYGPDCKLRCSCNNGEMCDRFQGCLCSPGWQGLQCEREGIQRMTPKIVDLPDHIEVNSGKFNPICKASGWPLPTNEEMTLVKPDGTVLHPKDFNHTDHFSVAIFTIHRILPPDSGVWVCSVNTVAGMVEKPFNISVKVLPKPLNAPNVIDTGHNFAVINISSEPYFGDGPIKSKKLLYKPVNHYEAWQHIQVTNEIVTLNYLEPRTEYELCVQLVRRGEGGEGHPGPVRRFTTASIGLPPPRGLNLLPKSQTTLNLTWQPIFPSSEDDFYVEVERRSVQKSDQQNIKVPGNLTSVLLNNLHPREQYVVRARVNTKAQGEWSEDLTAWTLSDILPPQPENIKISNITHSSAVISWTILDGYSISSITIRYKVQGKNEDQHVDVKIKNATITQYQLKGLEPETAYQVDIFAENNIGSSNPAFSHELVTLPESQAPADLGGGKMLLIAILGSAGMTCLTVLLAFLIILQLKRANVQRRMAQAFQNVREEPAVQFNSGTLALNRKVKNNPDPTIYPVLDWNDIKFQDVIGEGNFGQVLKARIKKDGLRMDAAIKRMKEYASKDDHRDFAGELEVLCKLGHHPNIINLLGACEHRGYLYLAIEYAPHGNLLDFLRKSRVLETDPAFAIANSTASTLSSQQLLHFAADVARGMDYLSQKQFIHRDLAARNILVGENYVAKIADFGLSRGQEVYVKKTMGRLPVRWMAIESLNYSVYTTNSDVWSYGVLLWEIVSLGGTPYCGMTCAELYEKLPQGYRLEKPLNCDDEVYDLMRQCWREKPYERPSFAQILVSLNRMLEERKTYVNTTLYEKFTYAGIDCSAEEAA
Chain of Tyrosine-protein kinase BTK (Q06187 whole entry): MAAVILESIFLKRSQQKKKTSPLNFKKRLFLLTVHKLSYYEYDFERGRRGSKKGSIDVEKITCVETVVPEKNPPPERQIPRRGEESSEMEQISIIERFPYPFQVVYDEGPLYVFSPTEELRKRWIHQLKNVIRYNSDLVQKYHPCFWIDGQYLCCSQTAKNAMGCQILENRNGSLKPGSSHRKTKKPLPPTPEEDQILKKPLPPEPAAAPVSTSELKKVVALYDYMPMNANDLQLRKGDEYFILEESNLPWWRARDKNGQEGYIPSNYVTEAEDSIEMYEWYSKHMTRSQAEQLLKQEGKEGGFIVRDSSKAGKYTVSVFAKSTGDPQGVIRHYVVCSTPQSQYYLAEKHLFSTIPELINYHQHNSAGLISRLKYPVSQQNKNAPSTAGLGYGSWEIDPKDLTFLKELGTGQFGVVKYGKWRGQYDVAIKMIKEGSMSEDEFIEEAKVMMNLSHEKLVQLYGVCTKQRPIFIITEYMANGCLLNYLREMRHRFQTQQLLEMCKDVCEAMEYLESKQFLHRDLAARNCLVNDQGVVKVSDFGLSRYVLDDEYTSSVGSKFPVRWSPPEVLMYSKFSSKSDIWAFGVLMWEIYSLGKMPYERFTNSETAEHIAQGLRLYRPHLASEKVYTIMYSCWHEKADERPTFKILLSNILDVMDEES
T1 sequence (Q07912 whole entry, the tested form may be a part): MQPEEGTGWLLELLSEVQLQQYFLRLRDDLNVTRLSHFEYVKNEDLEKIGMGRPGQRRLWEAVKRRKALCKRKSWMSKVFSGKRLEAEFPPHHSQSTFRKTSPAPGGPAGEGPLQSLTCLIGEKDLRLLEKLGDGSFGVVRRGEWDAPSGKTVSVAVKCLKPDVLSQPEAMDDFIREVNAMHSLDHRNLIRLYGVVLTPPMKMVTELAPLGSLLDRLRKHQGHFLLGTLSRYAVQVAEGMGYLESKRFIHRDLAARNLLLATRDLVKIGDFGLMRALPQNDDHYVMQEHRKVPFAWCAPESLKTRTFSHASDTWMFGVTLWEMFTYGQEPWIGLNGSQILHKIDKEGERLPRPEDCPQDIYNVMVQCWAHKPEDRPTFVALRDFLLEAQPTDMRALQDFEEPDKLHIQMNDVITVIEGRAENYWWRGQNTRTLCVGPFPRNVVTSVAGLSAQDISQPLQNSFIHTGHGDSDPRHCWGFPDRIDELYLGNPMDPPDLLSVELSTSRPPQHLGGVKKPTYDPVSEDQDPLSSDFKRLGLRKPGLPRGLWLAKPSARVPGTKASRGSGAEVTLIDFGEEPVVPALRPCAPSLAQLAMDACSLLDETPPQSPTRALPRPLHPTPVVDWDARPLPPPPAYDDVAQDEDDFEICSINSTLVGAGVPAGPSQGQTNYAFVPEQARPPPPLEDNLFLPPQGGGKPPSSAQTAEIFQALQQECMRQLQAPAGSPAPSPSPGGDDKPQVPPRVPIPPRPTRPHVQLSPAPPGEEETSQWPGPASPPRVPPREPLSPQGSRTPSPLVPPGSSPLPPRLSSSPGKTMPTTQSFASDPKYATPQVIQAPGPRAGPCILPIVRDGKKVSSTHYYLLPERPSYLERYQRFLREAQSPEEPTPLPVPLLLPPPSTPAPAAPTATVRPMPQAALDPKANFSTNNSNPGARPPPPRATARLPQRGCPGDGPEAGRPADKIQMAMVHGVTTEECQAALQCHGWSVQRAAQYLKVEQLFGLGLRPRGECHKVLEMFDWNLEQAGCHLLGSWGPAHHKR

SMILES	Ki (Activated CDC42 kinase 1 [3])	IC50 (Activated CDC42 kinase 1 [4])	other results
COC(C)(C)CCn1nc(Nc2c(C)cccc2C)c2cnc(Nc3ccc(OCCCN4CCCCC4)c(F)c3)nc21	3 nM	60 nM	MRT [1]: 2 h; AUC [2]: 148 ng·h/mL; clearance [5]: 58.3 mL/min/kg; Vd [6]: 7.5 L/kg
COC(C)(C)CCn1nc(Nc2c(C)cccc2C)c2cnc(Nc3ccc(OCCN4CCCC4)cc3)nc21	3 nM	20 nM	Ki [7]: 0.25 nM; Ki [8]: 1590 nM; Ki (Angiopoietin-1 receptor): 1160 nM; Ki [9]: 170 nM; Ki [10]: 0.04 nM
CCOc1ccccc1Oc1nc(Nc2ccc(N3CCNCC3)cc2)ncc1C(=O)Nc1c(C)cccc1C	20 nM	100 nM	Ki [7]: 78 nM; Ki [8]: > 25000 nM; AUC [11]: 76 ng·h/mL; Ki (Angiopoietin-1 receptor): > 8300 nM; Ki [9]: 74 nM; Ki [10]: 13 nM; clearance [12]: 63.3 mL/min/kg
COC(C)(C)CCn1nc(Nc2c(C)cc(C)cc2C)c2cnc(Nc3ccc(N4CCN(C)CC4)cc3)nc21	12 nM	50 nM	–
Cc1cccc(C)c1Nc1nn(CCCN2CCCC2)c2nc(Nc3ccccc3)ncc12	100 nM	300 nM	–
OC[C@H](O)CCn1nc(Nc2c(Cl)cccc2Cl)c2cnc(Nc3ccccc3)nc21	10 nM	20 nM	bioavailability [13]: 30%
Cc1cccc(C)c1Nc1nn(CC[C@@H](O)CO)c2nc(Nc3ccccc3)ncc12	30 nM	60 nM	–
CN1CCN(CCn2nc(Nc3c(Cl)cccc3Cl)c3cnc(Nc4ccccc4)nc32)CC1	10 nM	30 nM	–
ON1CCN(CCn2nc(Nc3c(Cl)cccc3Cl)c3cnc(Nc4ccccc4)nc32)CC1	50 nM	30 nM	–
Cc1cccc(C)c1Nc1nn(CC[C@@H](O)CN(C)C)c2nc(Nc3ccccc3)ncc12	80 nM	190 nM	–
COC(C)(C)CCn1nc(Nc2c(C)cccc2C)c2cnc(Nc3ccc(N4CCNCC4)cc3)nc21	–	–	MRT [1]: 3.5 h; AUC [2]: 104 ng·h/mL; clearance [5]: 95 mL/min/kg; Vd [6]: 20.3 L/kg
COC(C)(C)CCn1nc(Nc2ccccc2)c2cnc(Nc3ccccc3)nc21	> 4000 nM	–	–
COC(C)(C)CCn1nc(Nc2c(C)cc(C)cc2C)c2cnc(Nc3ccccc3)nc21	> 2500 nM	–	–
CN(C)CCCn1nc(Nc2c(Cl)cccc2Cl)c2cnc(Nc3ccccc3)nc21	5 nM	20 nM	–
CCN(CC)CCCn1nc(Nc2c(C)cccc2C)c2cnc(Nc3ccccc3)nc21	40 nM	140 nM	–
CN(C)CCn1nc(Nc2c(Cl)cccc2Cl)c2cnc(Nc3ccccc3)nc21	5 nM	140 nM	–

SMILES	Ki (Activated CDC42 kinase 1 [3])	IC50 (Activated CDC42 kinase 1 [4])	other results
COC(C)(C)CCn1nc(Nc2c(C)cccc2C)c2cnc(Nc3ccccc3)nc21	3 nM	20 nM	–
COC(C)(C)CCn1nc(Nc2c(Cl)cccc2Cl)c2cnc(Nc3ccccc3)nc21	7 nM	40 nM	–
COC(C)(C)CCn1nc(Nc2c(Cl)cccc2Cl)c2cnc(Nc3ccc(N4CCNCC4)cc3)nc21	12 nM	10 nM	MRT [1]: 3.6 h; AUC [2]: 117 ng·h/mL; clearance [5]: 70 mL/min/kg; Vd [6]: 15.4 L/kg
COC(C)(C)CCn1nc(Nc2c(C)cccc2C)c2cnc(Nc3ccc(N4CCN(C)CC4)cc3)nc21	2 nM	20 nM	–
CN(C)[C@@H]1CCN(CCn2nc(Nc3c(Cl)cccc3Cl)c3cnc(Nc4ccccc4)nc32)C1	10 nM	20 nM	–
CN(C)C(=O)Cn1nc(Nc2c(Cl)cccc2Cl)c2cnc(Nc3ccccc3)nc21	30 nM	90 nM	–
COC(C)(C)CCn1nc(Nc2c(C)cccc2C)c2cnc(Nc3ccc(OCCN4CCCC4)c(F)c3)nc21	3 nM	20 nM	Ki [7]: 125 nM; Ki [8]: > 12500 nM; Ki (Angiopoietin-1 receptor): > 2500 nM; Ki [9]: > 12500 nM; Ki [10]: 11 nM
COC(C)(C)CCn1nc(Nc2c(Cl)cccc2Cl)c2cnc(Nc3ccc(OCCN4CCCC4)c(F)c3)nc21	2 nM	30 nM	MRT [1]: 2.7 h; AUC [2]: 174 ng·h/mL; clearance [5]: 48.3 mL/min/kg; Vd [6]: 7.7 L/kg
COC(C)(C)CCn1nc(Nc2c(C)cc(F)cc2C)c2cnc(Nc3ccc(N4CCN(C)CC4)cc3)nc21	10 nM	20 nM	–
COC(C)(C)CCn1nc(Nc2ccccc2)c2cnc(Nc3ccc(N4CCN(C)CC4)cc3)nc21	400 nM	2100 nM	–
Cc1cccc(C)c1Nc1nn(CCN2CCOCC2)c2nc(Nc3ccccc3)ncc12	50 nM	70 nM	–
O=C(Cn1nc(Nc2c(Cl)cccc2Cl)c2cnc(Nc3ccccc3)nc21)N1CCOCC1	70 nM	140 nM	–
OC[C@H]1CCCN1CCn1nc(Nc2c(Cl)cccc2Cl)c2cnc(Nc3ccccc3)nc21	30 nM	50 nM	–
COC(C)(C)CCn1nc(Nc2c(C)cc(F)cc2C)c2cnc(Nc3ccccc3)nc21	26 nM	5500 nM	–
Cc1cccc(C)c1Nc1nn(CCCN(C)C)c2nc(Nc3ccccc3)ncc12	30 nM	40 nM	–
